Assays:
[1] = molecular target: Histamine H3 receptor (Rattus norvegicus, UniProt Q9QYN8); assay: In vitro binding affinity for rat histamine H3 receptor using [3H]N-alpha-methylhistamine
Summary of the method: (§1)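 Radioligand binding used membranes from cells transfected with cloned human or rat H3 receptors.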

[2] = molecular target: Histamine H3 receptor (Homo sapiens, UniProt Q9Y5N1); assay: In vitro binding affinity for human histamine H3 receptor using [3H]N-alpha-methylhistamine; summary of the method: as §1
[3] = Area under plasma concentration curve of the compound upon p.o. dose of 1 mg/kg in rats; assay type: ADME, organism-based; parameters: dose 1 mg/kg, route oral; details: rat, in vivo, po
[4] = Area under plasma concentration curve of the compound upon i.v. dose of 1 mg/kg in rats; assay type: ADME, organism-based; parameters: dose 1 mg/kg, route intravenous; details: rat, in vivo, iv
[5] = Oral bioavailability in rat (dose 1 mg/kg); assay type: ADME, organism-based; details: in vivo
[6] = Terminal half life upon i.v. dose of 1 mg/kg in rats; assay type: ADME, organism-based; parameters: dose 1 mg/kg, route intravenous; details: rat, in vivo, iv
[7] = Plasma clearance upon i.v. dose of 1 mg/kg in rats; assay type: ADME, organism-based; parameters: dose 1 mg/kg, route intravenous; details: rat, iv
[8] = Maximum plasma concentration upon p.o. dose of 1 mg/kg in rats; assay type: ADME, organism-based; parameters: dose 1 mg/kg, route oral; details: rat, po
[9] = Terminal half life upon p.o. dose of 1 mg/kg in rats; assay type: ADME, organism-based; parameters: dose 1 mg/kg, route oral; details: rat, in vivo, po

Histamine H3 receptor (Homo sapiens, UniProt Q9Y5N1), sequence (Q9Y5N1 whole entry): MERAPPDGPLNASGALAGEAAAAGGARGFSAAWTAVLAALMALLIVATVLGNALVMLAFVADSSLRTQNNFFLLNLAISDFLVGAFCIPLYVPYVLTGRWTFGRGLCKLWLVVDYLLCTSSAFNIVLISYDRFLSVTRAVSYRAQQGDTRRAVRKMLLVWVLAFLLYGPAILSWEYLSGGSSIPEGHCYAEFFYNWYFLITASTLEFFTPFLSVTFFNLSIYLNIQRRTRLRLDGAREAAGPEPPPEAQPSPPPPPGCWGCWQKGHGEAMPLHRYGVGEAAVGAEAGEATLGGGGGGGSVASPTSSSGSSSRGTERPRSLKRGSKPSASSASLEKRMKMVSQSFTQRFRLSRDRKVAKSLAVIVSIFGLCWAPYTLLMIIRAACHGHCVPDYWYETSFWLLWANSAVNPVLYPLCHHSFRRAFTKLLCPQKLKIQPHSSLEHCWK
Histamine H3 receptor (Rattus norvegicus, UniProt Q9QYN8), sequence (Q9QYN8 whole entry): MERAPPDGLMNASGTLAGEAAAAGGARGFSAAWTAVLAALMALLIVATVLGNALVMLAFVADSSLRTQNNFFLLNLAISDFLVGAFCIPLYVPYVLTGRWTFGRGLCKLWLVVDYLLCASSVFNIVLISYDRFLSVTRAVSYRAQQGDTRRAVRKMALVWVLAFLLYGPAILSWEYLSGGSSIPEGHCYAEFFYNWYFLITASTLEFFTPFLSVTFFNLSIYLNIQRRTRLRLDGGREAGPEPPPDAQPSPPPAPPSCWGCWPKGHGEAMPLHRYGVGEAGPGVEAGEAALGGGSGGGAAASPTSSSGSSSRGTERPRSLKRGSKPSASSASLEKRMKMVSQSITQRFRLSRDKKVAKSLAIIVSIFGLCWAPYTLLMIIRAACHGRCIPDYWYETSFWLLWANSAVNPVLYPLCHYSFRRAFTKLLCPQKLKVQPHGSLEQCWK

Ki [1]	Ki [2]	SMILES	also measured
3960 pM	1040 pM	C[C@@H]1CCCN1CCc1cc2cc(CNc3nccnc3C#N)ccc2o1	
1180 pM	400 pM	C[C@@H]1CCCN1CCc1cc2cc(CNc3cccc(C#N)c3)ccc2o1	
400 pM	130 pM	C[C@@H]1CCCN1CCc1cc2cc(CNc3cc(C#N)nc(C#N)c3)ccc2o1	
870 pM	310 pM	C[C@@H]1CCCN1CCc1cc2cc(CNc3ccccc3[N+](=O)[O-])ccc2o1	
1470 pM	290 pM	C[C@@H]1CCCN1CCc1cc2cc(Nc3cccc(C#N)c3)ccc2o1	
350 pM	140 pM	C[C@@H]1CCCN1CCc1cc2cc(Nc3ncccc3[N+](=O)[O-])ccc2o1	
380 pM	110 pM	C[C@@H]1CCCN1CCc1cc2cc(Nc3cnccn3)ccc2o1	
2880 pM	710 pM	C[C@@H]1CCCN1CCc1cc2cc(CNc3ncc([N+](=O)[O-])cc3[N+](=O)[O-])ccc2o1	
1190 pM	300 pM	C[C@@H]1CCCN1CCc1cc2cc(CNc3ccc([N+](=O)[O-])cn3)ccc2o1	
1350 pM	270 pM	C[C@@H]1CCCN1CCc1cc2cc(Nc3ccc(C#N)cc3)ccc2o1	
2510 pM	690 pM	C[C@@H]1CCCN1CCc1cc2cc(CNc3cncnc3)ccc2o1	
110 pM	50 pM	C[C@@H]1CCCN1CCc1cc2cc(Nc3ccc([N+](=O)[O-])cn3)ccc2o1	
2760 pM	540 pM	C[C@@H]1CCCN1CCc1cc2cc(Nc3ccc(C(F)(F)F)cn3)ccc2o1	
2120 pM	740 pM	C[C@@H]1CCCN1CCc1cc2cc(CNc3ccc([N+](=O)[O-])cc3)ccc2o1	
1420 pM	340 pM	C[C@@H]1CCCN1CCc1cc2cc(CNc3ccc(C#N)cn3)ccc2o1	
2010 pM	310 pM	C[C@@H]1CCCN1CCc1cc2cc(Nc3ncccn3)ccc2o1	
2710 pM	430 pM	C[C@@H]1CCCN1CCc1cc2cc(CNc3ncccc3[N+](=O)[O-])ccc2o1	
270 pM	80 pM	C[C@@H]1CCCN1CCc1cc2cc(Nc3cncnc3)ccc2o1	AUC [3]: 0 ng·h/mL; AUC [4]: 35.9 ng·h/mL; bioavailability [5]: 0%; half-life [6]: 0.3 h; clearance [7]: 475 mL/min/kg
		C[C@@H]1CCCN1CCc1cc2cc(-c3ccc(C#N)cc3)ccc2o1	AUC [3]: 426 ng·h/mL; AUC [4]: 667 ng·h/mL; Cmax [8]: 39.6 ng/mL; bioavailability [5]: 61.8%; half-life [6]: 5.7 h; half-life [9]: 6.7 h; clearance [7]: 25.7 mL/min/kg
1580 pM	310 pM	C[C@@H]1CCCN1CCc1cc2cc(CNc3ccc(Cl)nn3)ccc2o1	
4020 pM	1220 pM	C[C@@H]1CCCN1CCc1cc2cc(CNc3ncc(Br)cn3)ccc2o1	
2510 pM	620 pM	CCc1cnc(Nc2ccc3oc(CCN4CCC[C@H]4C)cc3c2)nc1	AUC [3]: 103 ng·h/mL; AUC [4]: 355 ng·h/mL; Cmax [8]: 16.2 ng/mL; bioavailability [5]: 29%; half-life [6]: 3.7 h; half-life [9]: 4.8 h; clearance [7]: 47 mL/min/kg
1920 pM	740 pM	C[C@@H]1CCCN1CCc1cc2cc(CNc3ncccc3C#N)ccc2o1	
800 pM	290 pM	C[C@@H]1CCCN1CCc1cc2cc(CNc3cnccn3)ccc2o1	
870 pM	220 pM	C[C@@H]1CCCN1CCc1cc2cc(Nc3ccccc3[N+](=O)[O-])ccc2o1	
3270 pM	840 pM	C[C@@H]1CCCN1CCc1cc2cc(CNc3ncccn3)ccc2o1	AUC [3]: 72.1 ng·h/mL; AUC [4]: 350 ng·h/mL; Cmax [8]: 34.5 ng/mL; bioavailability [5]: 20.6%; half-life [6]: 1 h; half-life [9]: 1.7 h; clearance [7]: 47.7 mL/min/kg
2360 pM	740 pM	C[C@@H]1CCCN1CCc1cc2cc(CNc3ccc(C(=O)C(F)(F)F)cc3)ccc2o1	
680 pM	190 pM	C[C@@H]1CCCN1CCc1cc2cc(CNc3ncc([N+](=O)[O-])s3)ccc2o1	
17900 pM	2980 pM	Cc1ccc(C#N)c(Nc2ccc3oc(CCN4CCC[C@H]4C)cc3c2)n1	
580 pM	330 pM	CCc1cnc(NCc2ccc3oc(CCN4CCC[C@H]4C)cc3c2)nc1	AUC [3]: 18.9 ng·h/mL; AUC [4]: 210 ng·h/mL; Cmax [8]: 7.1 ng/mL; bioavailability [5]: 9%; half-life [6]: 1.7 h; clearance [7]: 79.8 mL/min/kg

From ChEMBL document CHEMBL1141118, “Synthesis and SAR of 5-amino- and 5-(aminomethyl)benzofuran histamine H3 receptor antagonists with improved potency” (J Med Chem, 2005)
